# Data as given in ChEMBL document CHEMBL4825680, “Structure-based discovery of potent and selective small-molecule inhibitors targeting signal transducer and activator of transcription 3 (STAT3)” (Eur J Med Chem, 2021).
# Active and inactive are the calls of the source. No cut-off for these calls is given here.
# How the values were obtained:
# [1] = test system: MGC-803; assay: Antiproliferative activity against human MGC-803 cells; assay type: functional, cell-based
# [2] = biological target: T1, Signal transducer and activator of transcription 3 (Homo sapiens, UniProt P40763); assay: Binding affinity to STAT3 (unknown origin) […]
# T1 sequence (P40763 whole entry): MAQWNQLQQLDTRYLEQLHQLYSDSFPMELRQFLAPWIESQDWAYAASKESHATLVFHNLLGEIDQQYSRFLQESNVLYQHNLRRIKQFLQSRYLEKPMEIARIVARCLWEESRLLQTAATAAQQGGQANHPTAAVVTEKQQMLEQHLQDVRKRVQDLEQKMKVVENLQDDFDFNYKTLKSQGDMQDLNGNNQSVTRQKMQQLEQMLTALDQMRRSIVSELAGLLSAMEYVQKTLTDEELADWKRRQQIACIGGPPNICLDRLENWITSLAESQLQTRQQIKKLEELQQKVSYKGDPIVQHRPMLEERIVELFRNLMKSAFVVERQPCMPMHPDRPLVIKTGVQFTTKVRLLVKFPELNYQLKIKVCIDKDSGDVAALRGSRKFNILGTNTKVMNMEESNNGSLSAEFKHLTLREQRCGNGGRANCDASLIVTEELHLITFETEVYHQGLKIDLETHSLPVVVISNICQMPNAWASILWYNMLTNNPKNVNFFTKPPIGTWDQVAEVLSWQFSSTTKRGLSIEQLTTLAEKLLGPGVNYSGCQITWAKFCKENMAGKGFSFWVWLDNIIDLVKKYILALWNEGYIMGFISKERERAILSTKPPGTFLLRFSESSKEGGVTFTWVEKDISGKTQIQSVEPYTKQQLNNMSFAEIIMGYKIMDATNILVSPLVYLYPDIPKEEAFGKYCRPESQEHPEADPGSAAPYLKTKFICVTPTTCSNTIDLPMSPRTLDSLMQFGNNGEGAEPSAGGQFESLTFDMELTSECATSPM
# [3] = biological target: T1, Signal transducer and activator of transcription 3; assay: Inhibition of STAT3 phosphorylation at Tyr705 residue in human MDA-MB-231 cells after 3 hrs by Western blotting analysis; assay type: cell-based; details: dose 0.3-3 µM
# [4] = biological target: T1, Signal transducer and activator of transcription 3; assay: Inhibition of STAT3 phosphorylation at Ser727 residue in human MDA-MB-231-4175 cells at 3 uM after 3 hrs by Western blotting analysis; assay type: cell-based; details: MDA231-LM2-4175
# [5] = biological target: T2, Signal transducer and activator of transcription 5A (Homo sapiens) (UniProt P42229); assay: Inhibition of STAT5 phosphorylation at Y694 residue in human MDA-MB-231 cells at 0.3 to 3 uM after 3 hrs by Western blotting analysis; assay type: cell-based; details: dose 0.3-3 µM
# T2 sequence (whole entry): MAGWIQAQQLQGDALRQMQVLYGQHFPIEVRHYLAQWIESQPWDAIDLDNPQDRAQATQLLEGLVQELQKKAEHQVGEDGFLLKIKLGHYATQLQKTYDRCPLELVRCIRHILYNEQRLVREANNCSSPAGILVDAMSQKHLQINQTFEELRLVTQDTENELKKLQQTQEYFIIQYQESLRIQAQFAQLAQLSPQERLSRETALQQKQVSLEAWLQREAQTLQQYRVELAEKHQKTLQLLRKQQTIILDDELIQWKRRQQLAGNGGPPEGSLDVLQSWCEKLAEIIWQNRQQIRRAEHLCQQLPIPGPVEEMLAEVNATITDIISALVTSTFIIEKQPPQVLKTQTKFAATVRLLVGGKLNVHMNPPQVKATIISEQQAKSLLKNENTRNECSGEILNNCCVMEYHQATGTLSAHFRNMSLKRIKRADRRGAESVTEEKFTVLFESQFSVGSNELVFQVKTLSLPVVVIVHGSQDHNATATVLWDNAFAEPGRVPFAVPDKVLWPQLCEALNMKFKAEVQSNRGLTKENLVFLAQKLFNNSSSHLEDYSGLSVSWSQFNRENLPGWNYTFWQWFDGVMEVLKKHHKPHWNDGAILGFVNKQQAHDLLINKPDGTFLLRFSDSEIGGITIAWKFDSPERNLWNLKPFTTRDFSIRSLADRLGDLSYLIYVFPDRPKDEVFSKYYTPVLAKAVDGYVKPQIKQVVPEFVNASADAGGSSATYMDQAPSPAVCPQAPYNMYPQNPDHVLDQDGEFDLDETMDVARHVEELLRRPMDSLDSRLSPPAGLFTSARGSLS
# [6] = test system: HCC70; assay: Effect on total STAT1 level in human HCC70 cells at 0.3 to 3 uM after 3 hrs by Western blotting analysis; assay type: functional, cell-based; details: dose 0.3-3 µM
# In short: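 Breast cancer cells were treated with vehicle (0.1% DMSO) or compound, then lysed in RIPA with PMSF and phosphatase inhibitors. 20–50 μg protein was run on 8 or 12% SDS-PAGE, blotted to PVDF, blocked in 5% BSA, probed with primary antibodies overnight at 4 °C, then HRP secondaries, with ECL detection.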
# [7] = biological target: T1, Signal transducer and activator of transcription 3; assay: Inhibition of STAT3 in human MDA-MB-231 cells assessed as downregulation of c-Myc expression at 0.3 to 3 uM after 24 hrs by western blot analysis; assay type: cell-based; details: dose 0.3-3 µM
# In short: (§1)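 TNBC cells given vehicle (0.1% DMSO) or graded compound levels for 24 h, lysed in RIPA with PMSF and phosphatase inhibitors. BCA-quantified lysate (20–50 µg) run on SDS-PAGE, transferred to PVDF, blocked in 5% BSA. Probed overnight at 4 °C for Bcl-xL, Mcl-1 and c-Myc, with β-actin. HRP secondary, ECL detection. Three independent experiments.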
# [8] = biological target: T1, Signal transducer and activator of transcription 3; assay: Inhibition of STAT3 in human MDA-MB-468 cells assessed as downregulation of c-Myc expression at 0.3 to 3 uM after 24 hrs by western blot analysis; assay type: cell-based; details: dose 0.3-3 µM; in short: as §1
# [9] = biological target: T1, Signal transducer and activator of transcription 3; assay: Inhibition of STAT3 in human MDA231-LM2-4175 cells assessed as downregulation of c-Myc expression at 0.3 to 3 uM after 24 hrs by western blot analysis; assay type: cell-based; details: dose 0.3-3 µM; in short: as §1
# [10] = biological target: T1, Signal transducer and activator of transcription 3; assay: Inhibition of STAT3 in human MDA231-LM2-4175 cells assessed as downregulation of Mcl-1 expression at 0.3 to 3 uM after 24 hrs by western blot analysis; assay type: cell-based; details: dose 0.3-3 µM; in short: as §1
# [11] = test system: MDA-MB-468; assay: Antiproliferative activity against human MDA-MB-468 cells assessed as reduction in cell viability after 72 hrs by CCK8 assay; assay type: functional, cell-based; details: MDA-MB-468, 72 h
# In short: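 Cells seeded at 1000–8000 per well were grown overnight, then exposed to 0.1–100 μM compound or 0.1% DMSO vehicle for 72 h. CCK-8 was added for 0.5–4 h at 37 °C and absorbance read at 480 nm. Viability = (OD compound − blank)/(OD vehicle − blank) × 100, with medium as blank. IC50 fitted from three independent experiments.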
# [12] = test system: HCC70; assay: Inhibition of colony formation in human HCC70 cells at 0.3 uM after 10 to 15 days by crystal violet staining based assay; assay type: functional, cell-based; details: time 10-15 day
# In short: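 Cells seeded at 0.5×10^3–1×10^3 per well; compound added the next day. Medium and compound renewed every 2–3 days. After about 10–15 days, colonies fixed with 4% paraformaldehyde, stained with crystal violet, scanned and quantified by image analysis. Triplicate.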
# [13] = test system: MDA-MB-231; assay: Induction of apoptosis in human MDA-MB-231 cells assessed as late apoptotic cells at 3 uM after 48 hrs by Annexin-V-FITC/propidium iodide staining based flow cytometric analysis (Rvb =3.05%); assay type: functional
# [14] = Induction of apoptosis in human MDA231-LM2-4175 cells assessed as necrotic cells at 3 uM after 48 hrs by Annexin-V-FITC/propidium iodide staining based flow cytometric analysis (reference value: 0.531%); assay type: functional
# [15] = test system: MDA231-LM2-4175; assay: Induction of apoptosis in human MDA231-LM2-4175 cells assessed as increase in PARP cleavage at 1 uM after 48 hrs by Western blot analysis; assay type: functional, cell-based
# In short: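 Breast cancer cells given vehicle (0.1% DMSO) or compound, then lysed in RIPA buffer with PMSF and phosphatase inhibitors. BCA-quantified lysate (20–50 µg) run on 8 or 12% SDS-PAGE and transferred to PVDF. Blocked in 5% BSA, probed overnight at 4 °C for PARP and cleaved caspase-7, HRP secondary, ECL detection. β-actin as loading control.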
# [16] = Toxicity in NOD/SCID mouse xenografted with patient-derived breast cancer cells assessed as morphological change in kidney at 5 to 15 mg/kg, […] once daily for 20 days by HE staining based assay; assay type: organism-based; details: in vivo, iv, dose 5-15 mg/kg, time 20 day
# In short: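 Female NOD-SCID mice implanted subcutaneously in the flank with about 2 mm³ TNBC PDX fragments. At about 100 mm³ tumour volume, randomised n=6/group: vehicle (PBS with 15% Cremophor EL), 5 or 15 mg/kg intraperitoneally daily. Killed at day 20; heart, liver, spleen, lung and kidney collected for morphological examination.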
smiles,measurement,setting,value
O=C(Cc1c(-c2ccccc2)nc2ccccn12)Nc1ccc2c(c1)S(=O)(=O)C=C2,IC50,[1],1600 nM
same,Kd,[2],432 nM
same,inhibition,[3],Dose-Dependent Effect
same,inhibition,[4],Active
same,inhibition,[5],inactive
same,Activity,[6],inactive
same,inhibition,[7],Active
same,inhibition,[8],Active
same,inhibition,[9],Active
same,inhibition,[10],Active
same,IC50,[11],2500 nM
same,inhibition,[12],Active
same,Activity,[13],11.5%
same,Activity,[14],1.37%
same,Activity,[15],Active
same,Activity,[16],Non-Toxic
